3 compounds from ChEMBL document CHEMBL1132240, “Design and synthesis of modified quinolones as antitumoral acridones” (J Med Chem, 1999) can be followed below.

pIC50: −log10 of the molar value.

Assay [1] concerns bone marrow cells (human). As to the kind of experiment: Relative cytotoxicity against Human bone marrow samples; Value is in range, activity expressed as IC90.
Assay [2] concerns bone marrow cells (human). As to the kind of experiment: Relative cytotoxicity against Human bone marrow samples; Value is in range, activity expressed as IC50.
Assay [3] deals with HL-60. The assay can be described thus: Relative cytotoxicity against Human promyelocytic Leukemia(HL-60) cells; Value is in range, activity expressed as IC90. Type of assay: functional. Summed up:
(§1)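 Second-stage assay on HL-60 (5 × 10^4/well) and soybean-agglutinin-negative mononuclear marrow cells (5 × 10^5/well) from six healthy donors. Four wells per concentration, 48 h at 37 °C, then [125I]iododeoxyuridine plus fluorodeoxyuridine for 18 h. Inhibition from fractional uptake decrease; IC50/IC90 by median-effect equation. Ranges are antilog(mean log ± 2SD); ratios use mean antilogs.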

Assay [4] deals with HL-60. As to the kind of experiment: Relative cytotoxicity against Human promyelocytic Leukemia(HL-60) cells; Value is in range, activity expressed as IC50. It counts as functional, cell-based. Summed up: as §1
Assay [5] can be described thus: Ratio of antilog(mean log IC50 in bone marrow sample) and antolog(mean log IC90) in HL-60). It counts as functional. Summed up: as §1
Assay [6] can be described thus: Ratio of antilog(mean log IC90 in bone marrow sample) and antolog(mean log IC90) in HL-60). Type of assay: functional. Summed up: as §1
Assay [7] in a line: Ratio of antilog(mean log IC50 in bone marrow sample) and antolog(mean log IC50) in HL-60). It counts as functional. Summed up: as §1
Assay [8] relates to Lewis lung carcinoma cell line. As to the kind of experiment: Cytotoxic activity against solid tumor LLC(Lewis lung carcinoma), concentration of agent required to reduce cell viability by 90%; not observed. The settings on record: Mus musculus. It counts as functional, cell-based. Summed up:
(§2)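 Modified MTT assay. Cells seeded per well with graded drug: CHO 2.5 × 10^3, B16 5 × 10^3, P388 and LLC 10^4, HL-60 and LoVo 5 × 10^4. After 68 h, MTT (2.5 mg/mL) added for 4 h at 37 °C. Formazan dissolved in DMSO and A550 read. Inhibition taken as fractional A550 decrease vs control. IC50/IC90 from Chou's median-effect equation.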

Assay [9] deals with LoVo. As to the kind of experiment: Cytotoxic activity against solid tumor, LoVo, (human colon adenocarcinoma) Concentration of agent required to reduce cell viability by 50%. It counts as functional, cell-based. The gist of the method:
as §2

For assay [10], the system named is B16. As to the kind of experiment: Cytotoxic activity against solid tumor, B16 (murine melanoma) Concentration of agent required to reduce cell viability by 90%; Not observed. Type of assay: functional, cell-based. The settings on record: Mus musculus. Summed up: as §2
Assay [11] has as its system CHO. The assay can be described thus: Cytotoxic activity against solid tumor, CHO (Chinese hamster ovaric carcinoma) Concentration of agent required to reduce cell viability by 90%; Not observed. It counts as functional, cell-based. The settings on record: Cricetulus griseus. The gist of the method:
as §2

Assay [12] relates to HL-60. As to the kind of experiment: Cytotoxic activity against Human promyelocytic Leukemia HL-60 Concentration of agent required to reduce cell viability by 90%. Type of assay: functional. The gist of the method: as §2
For assay [13], the system named is LoVo. As to the kind of experiment: Cytotoxic activity against solid tumor, LoVo, (human colon adenocarcinoma) Concentration of agent required to reduce cell viability by 90%. It counts as functional. The gist of the method: as §2
In assay [14] the test system is Lewis lung carcinoma cell line. The assay can be described thus: Cytotoxic activity against solid tumor LLC(Lewis lung carcinoma), concentration of agent required to reduce cell viability by 50%. Type of assay: functional, cell-based. The note with it: Mus musculus. The gist of the method:
as §2

Assay [15] deals with P388. As to the kind of experiment: Cytotoxic activity Murine Lymphocytic Leukemia P388 Concentration of agent required to reduce cell viability by 90%. Type of assay: functional. The note with it: Mus musculus. The gist of the method: as §2
The test system of assay [16] is B16. The assay can be described thus: Cytotoxic activity against solid tumor, B16 (murine melanoma) Concentration of agent required to reduce cell viability by 50%. It counts as functional, cell-based. The note with it: Mus musculus. The gist of the method: as §2
For assay [17], the species on record is Homo sapiens. The assay can be described thus: Relative cytotoxicity against Human bone marrow samples; Value is in range, activity expressed as IC90. It counts as functional. Summed up: as §1
Assay [18] deals with HL-60. The assay can be described thus: Cytotoxic activity against Human promyelocytic Leukemia HL-60 Concentration of agent required to reduce cell viability by 50%. It counts as functional, cell-based. Summed up: as §2
Assay [19] relates to CHO. As to the kind of experiment: Cytotoxic activity against solid tumor, CHO (Chinese hamster ovaric carcinoma) Concentration of agent required to reduce cell viability by 50%. Type of assay: functional, cell-based. The settings on record: Cricetulus griseus. Summed up: as §2
Assay [20] deals with P388. As to the kind of experiment: Cytotoxic activity against Murine Lymphocytic Leukemia P388 Concentration of agent required to reduce cell viability by 50%. Type of assay: functional, cell-based. The note with it: Mus musculus. Summed up:
as §2

For assay [21], the species on record is Homo sapiens. The assay can be described thus: Relative cytotoxicity against Human bone marrow samples; Value is in range, activity expressed as IC50. Type of assay: functional. Summed up:
as §1

Assay [22] has as its system B16. As to the kind of experiment: Cytotoxic activity against solid tumor, B16 (murine melanoma) Concentration of agent required to reduce cell viability by 90%. It counts as functional. The note with it: Mus musculus. Summed up:
as §2

Assay [23] has as its system P388. As to the kind of experiment: In vivo antitumor activity against Murine P388 Leukemia at 50 mg/kg dose;(Median survival time of treated mice)/(median survival time of controls) x100. It counts as functional, Mus musculus. Summed up: (§3)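 Female BD2F1 mice (8 weeks, 20-22 g), eight per group, given 10^5 P388 cells ip on day 0. From 24 h later, drug was given ip once daily for 9 days as a micronized suspension in 0.5% carboxymethylcellulose. Deaths were recorded daily over a 33-day study. %T/C = median survival time of treated / median survival time of controls × 100; >125 taken as significant.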

Assay [24] has as its system P388. The assay can be described thus: In vivo antitumor activity against Murine P388 Leukemia at 75 mg/kg dose;(Median survival time of treated mice)/(median survival time of controls) x100. It counts as functional, Mus musculus. The gist of the method:
as §3

The test system of assay [25] is P388. As to the kind of experiment: In vivo antitumor activity against Murine P388 Leukemia at 100 mg/kg dose;(Median survival time of treated mice)/(median survival time of controls) x100. Type of assay: functional, Mus musculus. Summed up:
as §3

The test system of assay [26] is CHO. As to the kind of experiment: Cytotoxic activity against solid tumor, CHO (Chinese hamster ovaric carcinoma) Concentration of agent required to reduce cell viability by 90%. Type of assay: functional. The note with it: Cricetulus griseus. Summed up: as §2
The subject of assay [27] is P388. The assay can be described thus: In vivo antitumor activity against Murine P388 Leukemia at 25 mg/kg dose;(Median survival time of treated mice)/(median survival time of controls) x100. It counts as functional, Mus musculus. The gist of the method: as §3
The subject of assay [28] is Lewis lung carcinoma cell line. The assay can be described thus: Cytotoxic activity against solid tumor LLC(Lewis lung carcinoma), concentration of agent required to reduce cell viability by 90%. Type of assay: functional. The note with it: Mus musculus. The gist of the method: as §2

As for `O=C1c2c(O)ccc(O)c2C(=O)c2c(NCCNCCO)ccc(NCCNCCO)c21` [MITOXANTRONE], the IC90 was 38.7 µM in [1] and 8.03 µM in [3]. In addition, the figures for the pIC50 in assay [2] and in assay [4] were 4.56 and 5.47, respectively. In addition, the Ratio in [5] amounted to 2.1; in assay [6], 11.6; in assay [7], 4.8.
`CCN(CC)CCn1c2cc(N3CCC(O)CC3)c(N)cc2c(=O)c2c(O)cc(O)cc21`: the IC90 result was “Not observed” in [8]; “Not observed” in assay [10]; 0.657 µM in [3]; “Not observed” in assay [11]; 3.6 µM in [12]; over 32 µM in assay [13]. The values for the IC90 in assay [15] and in assay [17] were 1.6 µM and 0.672 µM, respectively. The pIC50 in assay [9] was under 4.49; in [4] it was 6.29; in assay [14] it was 5.06; in assay [16], 5.77; in assay [18], 5.66; in assay [19] it was 4.64. For the same compound, the results for the pIC50 in assay [20] and in [21] were 6.21 and 6.77, respectively. In addition, the Ratio in assay [5] is 0.3; in assay [6] it was 1.1; in [7] it was 0.4.
For the compound `CCN(CC)CCn1c2cc(Cl)c(N)cc2c(=O)c2c(O)cc(O)cc21`, the pIC50 in [9] was 5.27; in [4], 5.44; in assay [14], 5.44; in assay [16], 6.00; in assay [18], 5.41; in [19] it was 5.82. For the same compound, the values for the pIC50 in assay [20] and in [21] were 5.85 and 5.82, respectively. Besides, the IC90 is 5.74 µM in assay [3]; 5.9 µM in assay [22]; 10 µM in assay [12]; 14 µM in assay [13]; 3.5 µM in assay [15]; 6.46 µM in assay [17]. Also, the concentration for an effect of 90% (IC90) in assay [26] was found to be 6.3 µM; in [28], 11 µM. In addition, the Ratio in assay [5] is listed as 0.2; in assay [6], 0.7; in assay [7], 0.3. The T/C in assay [23] is 109%; in assay [24], 110%; in assay [25], 111%; in assay [27], 105%.

Broadly, the IC90 is the concentration at which the effect reaches the 90% level. The term pIC50 denotes −log10 of the IC50, conventionally taken in molar units. Low readings indicate a high IC50, high ones a low IC50. What is called T/C is the ratio of treated to control.
